# From ChEMBL document CHEMBL1649446, “Comparative antipneumococcal activities of sulopenem and other drugs” (2009)
# Legend:
# Assay type in all cases: functional
# Streptococcus pneumoniae [1] = assay: Antimicrobial activity against Streptococcus pneumoniae 19A by agar dilution method
# Procedure, shortened: (§1)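 Agar dilution MIC on Mueller-Hinton agar with 5% sheep blood, inocula 10^4 CFU/spot; amoxicillin-clavulanate combined 1:2; S. pneumoniae ATCC 49619 quality control each run.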
# Streptococcus pneumoniae [2] = assay: Antimicrobial activity against Streptococcus pneumoniae isolate 3282 by agar dilution method
# Streptococcus pneumoniae [3] = assay: Antimicrobial activity against Streptococcus pneumoniae 3 by time-kill analysis in presence of beta-lactamase inhibitor clavulanic acid
# Streptococcus pneumoniae [4] = assay: Antimicrobial activity against Streptococcus pneumoniae 11 by time-kill analysis in presence of beta-lactamase inhibitor clavulanic acid
# Streptococcus pneumoniae [5] = assay: Antimicrobial activity against Streptococcus pneumoniae 6 by time-kill analysis
# Procedure, shortened: (§2)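 Time-kill in cation-adjusted Mueller-Hinton broth with 5% lysed horse blood; inocula 5 × 105 to 5 × 10^6 CFU/ml; drugs at MIC, 2× and 4× MIC; 35°C shaking water bath; viable counts at 0, 3, 6, 12, 24 h. Bactericidal = ≥3 log10 CFU/ml (99.9%) drop from original inoculum; 90%/99%/99.9% killing scored per strain.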
# Streptococcus pneumoniae [6] = assay: Antimicrobial activity against Streptococcus pneumoniae isolate 3260 by agar dilution method
# Streptococcus pneumoniae [7] = assay: Antimicrobial activity against Streptococcus pneumoniae isolate 3346 by agar dilution method
# Streptococcus pneumoniae [8] = assay: Antimicrobial activity against Streptococcus pneumoniae isolate 3374 by agar dilution method; procedure, shortened: as §1
# Streptococcus pneumoniae [9] = assay: Antimicrobial activity against Streptococcus pneumoniae 12 by time-kill analysis; procedure, shortened: as §2
# Streptococcus pneumoniae [10] = assay: Antimicrobial activity against Streptococcus pneumoniae isolate 1424 by agar dilution method; procedure, shortened: as §1
# Streptococcus pneumoniae [11] = assay: Antimicrobial activity against Streptococcus pneumoniae isolate 3791 by agar dilution method; procedure, shortened: as §1
# Streptococcus pneumoniae [12] = assay: Antimicrobial activity against Streptococcus pneumoniae isolate 3481 by agar dilution method; procedure, shortened: as §1
# Streptococcus pneumoniae [13] = assay: Antimicrobial activity against Streptococcus pneumoniae 6 by time-kill analysis in presence of beta-lactamase inhibitor clavulanic acid
# Streptococcus pneumoniae [14] = assay: Antimicrobial activity against Streptococcus pneumoniae isolate 3681 by agar dilution method; procedure, shortened: as §1
# Streptococcus pneumoniae [15] = assay: Antimicrobial activity against Streptococcus pneumoniae isolate 33 by agar dilution method; procedure, shortened: as §1
# Streptococcus pneumoniae [16] = assay: Antimicrobial activity against Streptococcus pneumoniae isolate 2688 by agar dilution method; procedure, shortened: as §1
# Streptococcus pneumoniae [17] = assay: Antimicrobial activity against Streptococcus pneumoniae isolate 1394 by agar dilution method
# Streptococcus pneumoniae [18] = assay: Antimicrobial activity against Streptococcus pneumoniae isolate 1146 by agar dilution method; procedure, shortened: as §1
# Streptococcus pneumoniae [19] = assay: Antimicrobial activity against Streptococcus pneumoniae isolate 1564 by agar dilution method
# Streptococcus pneumoniae [20] = assay: Antimicrobial activity against Streptococcus pneumoniae 9 by time-kill analysis
# Procedure, shortened: as §2, with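 “12 and” for “12,”, “if” for “=”, “reduction” for “drop”, “90% and 99%” for “90%/99%/99.9%”, “also scored.” for “scored per strain.”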
# Streptococcus pneumoniae [21] = assay: Antimicrobial activity against penicillin-intermediate Streptococcus pneumoniae by agar dilution method in presence of beta-lactamase inhibitor clavulanic acid
# Procedure, shortened: (§3)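 Agar dilution MIC on Mueller-Hinton agar with 5% sheep blood at 10^4 CFU/spot. Clavulanate combined with amoxicillin 1:2. Control S. pneumoniae ATCC 49619 included in each run. Penicillin categories: intermediate 0.125–1.0 μg/ml, resistant 2.0–16.0 μg/ml. MIC50/MIC90 taken across strain sets, including 45 drug-resistant serotype 19A isolates.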
# Streptococcus pneumoniae [22] = assay: Antimicrobial activity against Streptococcus pneumoniae isolate 2880 by agar dilution method; procedure, shortened: as §1
# Streptococcus pneumoniae [23] = assay: Antimicrobial activity against Streptococcus pneumoniae 7 by time-kill analysis in presence of beta-lactamase inhibitor clavulanic acid
# Streptococcus pneumoniae [24] = assay: Antimicrobial activity against Streptococcus pneumoniae isolate 37 by agar dilution method; procedure, shortened: as §1
# Streptococcus pneumoniae [25] = assay: Antimicrobial activity against Streptococcus pneumoniae 1 by time-kill analysis
# Procedure, shortened: as §2, with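 “12 and” for “12,”, “if” for “=”, “reduction” for “drop”, “90% and 99%” for “90%/99%/99.9%”, “also scored.” for “scored per strain.”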
# Streptococcus pneumoniae [26] = assay: Antimicrobial activity against Streptococcus pneumoniae 2 by time-kill analysis; procedure, shortened: as §2
# Streptococcus pneumoniae [27] = assay: Antimicrobial activity against Streptococcus pneumoniae 10 by time-kill analysis; procedure, shortened: as §2
# Streptococcus pneumoniae [28] = assay: Antimicrobial activity against Streptococcus pneumoniae 8 by time-kill analysis in presence of beta-lactamase inhibitor clavulanic acid
# Streptococcus pneumoniae [29] = assay: Antimicrobial activity against Streptococcus pneumoniae 12 by time-kill analysis in presence of beta-lactamase inhibitor clavulanic acid
# Streptococcus pneumoniae [30] = assay: Antimicrobial activity against Streptococcus pneumoniae 1 by time-kill analysis in presence of beta-lactamase inhibitor clavulanic acid
# Streptococcus pneumoniae [31] = assay: Antimicrobial activity against Streptococcus pneumoniae isolate 3587 by agar dilution method
# Streptococcus pneumoniae [32] = assay: Antimicrobial activity against Streptococcus pneumoniae isolate 2874 by agar dilution method; procedure, shortened: as §1
# Streptococcus pneumoniae [33] = assay: Antimicrobial activity against Streptococcus pneumoniae 3 by time-kill analysis; procedure, shortened: as §2
# Streptococcus pneumoniae [34] = assay: Antimicrobial activity against penicillin-resistant Streptococcus pneumoniae by agar dilution method; procedure, shortened: as §1
# Streptococcus pneumoniae [35] = assay: Antimicrobial activity against Streptococcus pneumoniae 9 by time-kill analysis in presence of beta-lactamase inhibitor clavulanic acid
# Streptococcus pneumoniae [36] = assay: Antimicrobial activity against penicillin-susceptible Streptococcus pneumoniae by agar dilution method in presence of beta-lactamase inhibitor clavulanic acid
# Streptococcus pneumoniae [37] = assay: Antimicrobial activity against Streptococcus pneumoniae isolate 4747 by agar dilution method; procedure, shortened: as §1
# Streptococcus pneumoniae [38] = assay: Antimicrobial activity against Streptococcus pneumoniae 10 by time-kill analysis in presence of beta-lactamase inhibitor clavulanic acid
# Streptococcus pneumoniae [39] = assay: Antimicrobial activity against Streptococcus pneumoniae 11 by time-kill analysis; procedure, shortened: as §2
# Streptococcus pneumoniae [40] = assay: Antimicrobial activity against Streptococcus pneumoniae isolate 3263 by agar dilution method
# Streptococcus pneumoniae [41] = assay: Antimicrobial activity against Streptococcus pneumoniae 7 by time-kill analysis; procedure, shortened: as §2
# Streptococcus pneumoniae [42] = assay: Antimicrobial activity against Streptococcus pneumoniae isolate 1397 by agar dilution method; procedure, shortened: as §1
# Streptococcus pneumoniae [43] = assay: Antimicrobial activity against Streptococcus pneumoniae isolate 3275 by agar dilution method; procedure, shortened: as §1
# Streptococcus pneumoniae [44] = assay: Antimicrobial activity against Streptococcus pneumoniae isolate 24 by agar dilution method
# Streptococcus pneumoniae [45] = assay: Antimicrobial activity against Streptococcus pneumoniae 8 by time-kill analysis; procedure, shortened: as §2
# Streptococcus pneumoniae [46] = assay: Antimicrobial activity against Streptococcus pneumoniae isolate 1147 by agar dilution method; procedure, shortened: as §1
# Streptococcus pneumoniae [47] = assay: Antimicrobial activity against Streptococcus pneumoniae isolate 4755 by agar dilution method; procedure, shortened: as §1
# Streptococcus pneumoniae [48] = assay: Antimicrobial activity against Streptococcus pneumoniae isolate 3412 by agar dilution method; procedure, shortened: as §1
# Streptococcus pneumoniae [49] = assay: Antimicrobial activity against Streptococcus pneumoniae isolate 1055 by agar dilution method
# Streptococcus pneumoniae [50] = assay: Antimicrobial activity against penicillin-intermediate Streptococcus pneumoniae by agar dilution method
# Streptococcus pneumoniae [51] = assay: Antimicrobial activity against Streptococcus pneumoniae 2 by time-kill analysis in presence of beta-lactamase inhibitor clavulanic acid
# Streptococcus pneumoniae [52] = assay: Antimicrobial activity against Streptococcus pneumoniae isolate 3455 by agar dilution method
# Streptococcus pneumoniae [53] = assay: Antimicrobial activity against Streptococcus pneumoniae 5 by time-kill analysis in presence of beta-lactamase inhibitor clavulanic acid
# Streptococcus pneumoniae [54] = assay: Antimicrobial activity against penicillin-resistant Streptococcus pneumoniae by agar dilution method in presence of beta-lactamase inhibitor clavulanic acid; procedure, shortened: as §3
# Streptococcus pneumoniae [55] = assay: Antimicrobial activity against Streptococcus pneumoniae 4 by time-kill analysis; procedure, shortened: as §2
# Streptococcus pneumoniae [56] = assay: Antimicrobial activity against Streptococcus pneumoniae isolate 1384 by agar dilution method; procedure, shortened: as §1
# Streptococcus pneumoniae [57] = assay: Antimicrobial activity against penicillin-susceptible Streptococcus pneumoniae by agar dilution method
# Streptococcus pneumoniae [58] = assay: Antimicrobial activity against Streptococcus pneumoniae isolate 2617 by agar dilution method; procedure, shortened: as §1
# Streptococcus pneumoniae [59] = assay: Antimicrobial activity against Streptococcus pneumoniae 5 by time-kill analysis
# Procedure, shortened: as §2, with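 “12 and” for “12,”, “if” for “=”, “reduction” for “drop”, “90% and 99%” for “90%/99%/99.9%”, “also scored.” for “scored per strain.”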
# Streptococcus pneumoniae [60] = assay: Antimicrobial activity against Streptococcus pneumoniae isolate 2686 by agar dilution method; procedure, shortened: as §1
# Streptococcus pneumoniae [61] = assay: Antimicrobial activity against Streptococcus pneumoniae 4 by time-kill analysis in presence of beta-lactamase inhibitor clavulanic acid
# Streptococcus pneumoniae [62] = assay: Antimicrobial activity against Streptococcus pneumoniae 19A by agar dilution method in presence of beta-lactamase inhibitor clavulanic acid; procedure, shortened: as §3
# Streptococcus pneumoniae [63] = assay: Antimicrobial activity against Streptococcus pneumoniae isolate 3458 by agar dilution method
structure (smiles),measurement,setting,value
CC1(C)S[C@@H]2[C@H](NC(=O)[C@H](N)c3ccc(O)cc3)C(=O)N2[C@H]1C(=O)O [AMOXICILLIN],MIC50,Streptococcus pneumoniae [1],8 µg/mL
same,MIC90,Streptococcus pneumoniae [1],8 µg/mL
same,MIC,Streptococcus pneumoniae [2],4 µg/mL
same,MIC,Streptococcus pneumoniae [3],0.5 µg/mL
same,MIC,Streptococcus pneumoniae [4],2 µg/mL
same,MIC,Streptococcus pneumoniae [5],0.25 µg/mL
same,MIC,Streptococcus pneumoniae [6],8 µg/mL
same,MIC,Streptococcus pneumoniae [7],8 µg/mL
same,MIC,Streptococcus pneumoniae [8],1 µg/mL
same,MIC,Streptococcus pneumoniae [9],1 µg/mL
same,MIC,Streptococcus pneumoniae [10],8 µg/mL
same,MIC,Streptococcus pneumoniae [11],2 µg/mL
same,MIC,Streptococcus pneumoniae [12],8 µg/mL
same,MIC,Streptococcus pneumoniae [13],0.25 µg/mL
same,MIC,Streptococcus pneumoniae [14],2 µg/mL
same,MIC,Streptococcus pneumoniae [15],2 µg/mL
same,MIC,Streptococcus pneumoniae [16],16 µg/mL
same,MIC,Streptococcus pneumoniae [17],8 µg/mL
same,MIC,Streptococcus pneumoniae [18],4 µg/mL
same,MIC,Streptococcus pneumoniae [19],4 µg/mL
same,MIC,Streptococcus pneumoniae [20],0.25 µg/mL
same,MIC50,Streptococcus pneumoniae [21],0.25 µg/mL
same,MIC90,Streptococcus pneumoniae [21],1 µg/mL
same,MIC,Streptococcus pneumoniae [22],0.125 µg/mL
same,MIC,Streptococcus pneumoniae [23],2 µg/mL
same,MIC,Streptococcus pneumoniae [24],2 µg/mL
same,MIC,Streptococcus pneumoniae [25],0.03 µg/mL
same,MIC,Streptococcus pneumoniae [26],0.03 µg/mL
same,MIC,Streptococcus pneumoniae [27],0.06 µg/mL
same,MIC,Streptococcus pneumoniae [28],2 µg/mL
same,MIC,Streptococcus pneumoniae [29],1 µg/mL
same,MIC,Streptococcus pneumoniae [30],0.03 µg/mL
same,MIC,Streptococcus pneumoniae [31],1 µg/mL
same,MIC,Streptococcus pneumoniae [32],0.5 µg/mL
same,MIC,Streptococcus pneumoniae [33],0.5 µg/mL
same,MIC50,Streptococcus pneumoniae [34],2 µg/mL
same,MIC90,Streptococcus pneumoniae [34],8 µg/mL
same,MIC,Streptococcus pneumoniae [35],0.25 µg/mL
same,MIC50,Streptococcus pneumoniae [36],0.03 µg/mL
same,MIC90,Streptococcus pneumoniae [36],0.03 µg/mL
same,MIC,Streptococcus pneumoniae [37],8 µg/mL
same,MIC,Streptococcus pneumoniae [38],0.06 µg/mL
same,MIC,Streptococcus pneumoniae [39],2 µg/mL
same,MIC,Streptococcus pneumoniae [40],2 µg/mL
same,MIC,Streptococcus pneumoniae [41],2 µg/mL
same,MIC,Streptococcus pneumoniae [42],4 µg/mL
same,MIC,Streptococcus pneumoniae [43],1 µg/mL
same,MIC,Streptococcus pneumoniae [44],2 µg/mL
same,MIC,Streptococcus pneumoniae [45],2 µg/mL
same,MIC,Streptococcus pneumoniae [46],4 µg/mL
same,MIC,Streptococcus pneumoniae [47],4 µg/mL
same,MIC,Streptococcus pneumoniae [48],4 µg/mL
same,MIC,Streptococcus pneumoniae [49],4 µg/mL
same,MIC50,Streptococcus pneumoniae [50],0.25 µg/mL
same,MIC90,Streptococcus pneumoniae [50],1 µg/mL
same,MIC,Streptococcus pneumoniae [51],0.03 µg/mL
same,MIC,Streptococcus pneumoniae [52],8 µg/mL
same,MIC,Streptococcus pneumoniae [53],8 µg/mL
same,MIC50,Streptococcus pneumoniae [54],2 µg/mL
same,MIC90,Streptococcus pneumoniae [54],4 µg/mL
same,MIC,Streptococcus pneumoniae [55],2 µg/mL
same,MIC,Streptococcus pneumoniae [56],4 µg/mL
same,MIC50,Streptococcus pneumoniae [57],0.03 µg/mL
same,MIC90,Streptococcus pneumoniae [57],0.03 µg/mL
same,MIC,Streptococcus pneumoniae [58],1 µg/mL
same,MIC,Streptococcus pneumoniae [59],8 µg/mL
same,MIC,Streptococcus pneumoniae [60],8 µg/mL
same,MIC,Streptococcus pneumoniae [61],2 µg/mL
same,MIC50,Streptococcus pneumoniae [62],8 µg/mL
same,MIC90,Streptococcus pneumoniae [62],8 µg/mL
same,MIC,Streptococcus pneumoniae [63],8 µg/mL
